According to ChEMBL document CHEMBL1147857, “A chromone analog inhibits TNF-alpha induced expression of cell adhesion molecules on human endothelial cells via blocking NF-kappaB activation” (Bioorg Med Chem, 2007):
The source made the active and inactive calls. The rule behind the calls is not given here.

Legend:
Liver microsomes [1] = test: Inhibition of NADPH-catalyzed lipid peroxidation in Wistar rat liver microsome at 110 ug/ml after 10 mins; assay type: functional
How it was run: (§1)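 Liver microsomes came from male Wistar rats of about 200 g. Each mix held microsomes (1 mg protein), 0.025 M Tris-HCl pH 7.5, 3 mM ADP and 0.15 mM FeCl3. Mixes were preincubated 10 min at 37 °C, then 10 min with compound in DMSO. Peroxidation was started with 0.5 mM NADPH and stopped with TCA/HCl/TBA. Samples were heated at 95 °C for 30 min and TBA-reactive substance read at 535 nm.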

[2] = Cytotoxicity against HUVEC cells assessed as cell viability at 110 ug/ml after 24 hrs by MTT assay; assay type: cell-based; conditions: human, read-out: Activity
How it was run: (§2)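 Primary HUVECs were isolated by mild trypsinization, grown in M-199 with 15% FCS and ECGF, and used at passages 3–4. Cells got compound or 0.25% DMSO vehicle for 24 h. MTT (5 mg/ml) was added for the final 4 h, formazan dissolved in DMSO, and A570 read. Trypan blue exclusion confirmed the result. Runs were done at least 3 times in triplicate wells.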

HUVEC [3] = test: Inhibition of TNF-alpha-induced ICAM1 expression in HUVEC cells after 2 hrs by ELISA; assay type: functional, cell-based; conditions: Homo sapiens
How it was run: (§3)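 Cell-ELISA: HUVECs were pretreated with compound for 2 h, then given TNF-α 10 ng/ml for 16 h (ICAM-1, VCAM-1) or 4 h (E-selectin). Cells were fixed in 1% glutaraldehyde and blocked with 3% milk. Specific mAbs were applied overnight at 4 °C, then HRP goat anti-mouse, with OPD substrate at pH 4.5. The reaction was stopped with H2SO4 and A490 read. % inhibition = [1 − A490(compound)/A490(control)] × 100. Three independent experiments.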

HUVEC [4] = test: Inhibition of TNF-alpha-induced ICAM1 expression in HUVEC cells at 110 ug/ml after 2 hrs by ELISA; assay type: functional; conditions: Homo sapiens; how it was run: as §3
HUVEC [5] = test: Inhibition of TNF-alpha-induced ICAM1 expression in HUVEC cells at 60 ug/ml after 2 hrs by ELISA; assay type: functional; conditions: Homo sapiens; how it was run: as §3
Liver microsomes [6] = test: Inhibition of NADPH-catalyzed lipid peroxidation in Wistar rat liver microsome at 60 ug/ml after 10 mins; assay type: functional; how it was run: as §1
[7] = Cytotoxicity against HUVEC cells assessed as cell viability at 60 ug/ml after 24 hrs by MTT assay; assay type: cell-based; conditions: human, read-out: Activity; how it was run: as §2
Liver microsomes [8] = test: Inhibition of NADPH-catalyzed lipid peroxidation in Wistar rat liver microsome at 90 ug/ml after 10 mins; assay type: functional; how it was run: as §1
HUVEC [9] = test: Inhibition of TNF-alpha-induced ICAM1 expression in HUVEC cells at 90 ug/ml after 2 hrs by ELISA; assay type: functional; conditions: Homo sapiens; how it was run: as §3
[10] = Cytotoxicity against HUVEC cells assessed as cell viability at 90 ug/ml after 24 hrs by MTT assay; assay type: cell-based; conditions: human, read-out: Activity; how it was run: as §2
HUVEC [11] = test: Inhibition of TNF-alpha-induced VCAM1 expression in HUVEC cells at 90 ug/ml after 2 hrs by ELISA; assay type: functional; conditions: Homo sapiens; how it was run: as §3
HUVEC [12] = test: Inhibition of TNF-alpha-induced ICAM1 expression in HUVEC cells at 90 ug/ml after 2 hrs by flow cytometry; assay type: functional; conditions: Homo sapiens
How it was run: (§4)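 Flow cytometry: HUVECs were pretreated with compound for 2 h, then given TNF-α 10 ng/ml for 16 h (ICAM-1, VCAM-1) or 4 h (E-selectin). Cells were dislodged and stained with mAb (1.0 µg/10^6 cells, 30 min, 4 °C), then FITC goat anti-mouse IgG. Cells were fixed in 1% paraformaldehyde and 20,000 events acquired. Autofluorescence was subtracted and mean fluorescence intensity taken from three independent experiments.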

HUVEC [13] = test: Inhibition of TNF-alpha-induced E-selectin expression in HUVEC cells at 90 ug/ml after 2 hrs by ELISA; assay type: functional; conditions: Homo sapiens; how it was run: as §3
HUVEC [14] = test: Inhibition of TNF-alpha-induced NF-kappaB activation in HUVEC after 2 hrs by […] mobility shift assay; assay type: functional, cell-based; conditions: Homo sapiens
How it was run: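 HUVECs were pretreated with compound for 2 h, then given TNF-α 10 ng/ml for 30 min. Nuclear extract (10 µg) was incubated with 40–80 fmol of 32P-labelled NF-κB oligonucleotide in HEPES/NaCl/Tris buffer pH 7.5 with poly(dI-dC), 30 min at room temperature. Complexes were resolved on a 4% native gel and seen by autoradiography. Specificity was checked with excess unlabelled oligo.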

HUVEC [15] = test: Inhibition of TNF-alpha-induced E-selectin expression in HUVEC cells at 90 ug/ml after 2 hrs by flow cytometry; assay type: functional; conditions: Homo sapiens; how it was run: as §4
Neutrophil [16] = test: Inhibition of TNF-alpha-induced adhesion of neutrophils to endothelium at 90 ug/ml after 2 hrs by neutrophil adhesion assay; assay type: functional; conditions: Homo sapiens
How it was run: (§5)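 Static adhesion: HUVEC monolayers were pretreated with compound for 2 h, then given TNF-α 10 ng/ml for 6 h. Neutrophils from healthy donor blood (dextran sedimentation, Ficoll-Hypaque, hypotonic lysis) were added at 6 × 10^4/well and left 1 h at 37 °C. Bound cells were measured with OPD/CTAB/aminotriazole substrate at A490. % inhibition was calculated as for the ELISA. Three independent experiments.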

HUVEC [17] = test: Inhibition of TNF-alpha-induced VCAM1 expression in HUVEC cells after 2 hrs by ELISA; assay type: functional, cell-based; conditions: Homo sapiens; how it was run: as §3
HUVEC [18] = test: Inhibition of TNF-alpha-induced E-selectin expression in HUVEC cells after 2 hrs by ELISA; assay type: functional, cell-based; conditions: Homo sapiens; how it was run: as §3
Neutrophil [19] = test: Inhibition of TNF-alpha-induced adhesion of neutrophils to endothelium after 2 hrs by neutrophil adhesion assay; assay type: functional, cell-based; conditions: Homo sapiens; how it was run: as §5
HUVEC [20] = test: Blockade of TNF-alpha-induced p65 nuclear translocation in HUVEC cells after 2 hrs by Western blot; assay type: functional, cell-based; conditions: Homo sapiens
How it was run: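 HUVECs (2 × 10^6) were pretreated with or without compound for 2 h, then given TNF-α 10 ng/ml for 30 min. Extracts ran on 8% SDS-PAGE and were blotted with anti-p65, with γ-tubulin as loading control. Detection used an HRP anti-rabbit secondary and DAB.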

HUVEC [21] = test: Inhibition of TNF-alpha-induced VCAM1 expression in HUVEC cells at 90 ug/ml after 2 hrs by flow cytometry; assay type: functional; conditions: Homo sapiens; how it was run: as §4
[22] = Cytotoxicity against HUVEC cells assessed as cell viability at 70 ug/ml after 24 hrs by MTT assay; assay type: cell-based; conditions: human, read-out: Activity; how it was run: as §2
HUVEC [23] = test: Inhibition of TNF-alpha-induced ICAM1 expression in HUVEC cells at 70 ug/ml after 2 hrs by ELISA; assay type: functional; conditions: Homo sapiens; how it was run: as §3
Liver microsomes [24] = test: Inhibition of NADPH-catalyzed lipid peroxidation in Wistar rat liver microsome at 70 ug/ml after 10 mins; assay type: functional; how it was run: as §1
[25] = Cytotoxicity against HUVEC cells assessed as cell viability at 80 ug/ml after 24 hrs by MTT assay; assay type: cell-based; conditions: human, read-out: Activity; how it was run: as §2
HUVEC [26] = test: Inhibition of TNF-alpha-induced ICAM1 expression in HUVEC cells at 80 ug/ml after 2 hrs by ELISA; assay type: functional; conditions: Homo sapiens; how it was run: as §3
Liver microsomes [27] = test: Inhibition of NADPH-catalyzed lipid peroxidation in Wistar rat liver microsome at 80 ug/ml after 10 mins; assay type: functional; how it was run: as §1
HUVEC [28] = test: Inhibition of TNF-alpha-induced ICAM1 expression in HUVEC cells at 100 ug/ml after 2 hrs by ELISA; assay type: functional; conditions: Homo sapiens; how it was run: as §3
Liver microsomes [29] = test: Inhibition of NADPH-catalyzed lipid peroxidation in Wistar rat liver microsome at 100 ug/ml after 10 mins; assay type: functional; how it was run: as §1
[30] = Cytotoxicity against HUVEC cells assessed as cell viability at 100 ug/ml after 24 hrs by MTT assay; assay type: cell-based; conditions: human, read-out: Activity; how it was run: as §2

CCCOC(=O)/C=C/c1coc2cc(O)ccc2c1=O
inhibition (Liver microsomes [1]): 39.8%
viability at 24 h, 110 ug/ml [2]: 97%
IC50 (HUVEC [3]): 349 µM
inhibition at 110 µg/mL (HUVEC [4]): 63.5%

CC(C)OC(=O)/C=C/c1coc2cc(O)ccc2c1=O
inhibition at 60 µg/mL (HUVEC [5]): 52.5%
inhibition (Liver microsomes [6]): 26.2%
viability at 24 h, 60 ug/ml [7]: 96%
IC50 (HUVEC [3]): 218 µM

O=c1ccoc2ccccc12 [CHROMONE]
inhibition (Liver microsomes [8]): 25.4%
inhibition at 90 µg/mL (HUVEC [9]): 47.5%
viability at 24 h, 90 ug/ml [10]: 95%

CCOC(=O)/C=C/c1coc2ccccc2c1=O
inhibition at 90 µg/mL (HUVEC [11]): > 95%
inhibition (Liver microsomes [8]): 52.9%
inhibition at 90 µg/mL (HUVEC [12]): 95%
inhibition at 90 µg/mL (HUVEC [13]): > 95%
Activity (HUVEC [14]): Active
inhibition at 90 µg/mL (HUVEC [15]): 95%
inhibition at 90 µg/mL (Neutrophil [16]): 65%
inhibition at 90 µg/mL (HUVEC [9]): 90%
Activity (HUVEC [17]): Dose-dependent effect
viability at 24 h, 90 ug/ml [10]: 96%
IC50 (HUVEC [3]): 184 µM
Activity (HUVEC [18]): Dose-dependent effect
Activity (Neutrophil [19]): Dose-dependent effect
Activity (HUVEC [20]): Active
inhibition at 90 µg/mL (HUVEC [21]): 95%

CC(C)OC(=O)/C=C/c1coc2ccccc2c1=O
viability at 24 h, 70 ug/ml [22]: 98%
inhibition at 70 µg/mL (HUVEC [23]): 73.5%
inhibition (Liver microsomes [24]): 50.8%
IC50 (HUVEC [3]): 232 µM

CCCOC(=O)/C=C/c1coc2ccccc2c1=O
viability at 24 h, 80 ug/ml [25]: 97%
inhibition at 80 µg/mL (HUVEC [26]): 81.8%
inhibition (Liver microsomes [27]): 42.5%
IC50 (HUVEC [3]): 227 µM

C=CCOC(=O)/C=C/c1coc2ccccc2c1=O
inhibition (Liver microsomes [8]): 43.4%
inhibition at 90 µg/mL (HUVEC [9]): 64.5%
viability at 24 h, 90 ug/ml [10]: 95%
IC50 (HUVEC [3]): 251 µM

CCOC(=O)/C=C/c1coc2cc(O)ccc2c1=O
inhibition (Liver microsomes [8]): 32.3%
inhibition at 90 µg/mL (HUVEC [9]): 68.2%
viability at 24 h, 90 ug/ml [10]: 95%
IC50 (HUVEC [3]): 269 µM

C=CCOC(=O)/C=C/c1coc2cc(O)ccc2c1=O
inhibition at 100 µg/mL (HUVEC [28]): 55.2%
inhibition (Liver microsomes [29]): 13.3%
viability at 24 h, 100 ug/ml [30]: 97%
IC50 (HUVEC [3]): 273 µM
